Experimental data reported in ChEMBL document CHEMBL4382230, “Structure-activity relationships, biological evaluation and structural studies of novel pyrrolonaphthoxazepines as antitumor agents” (Eur J Med Chem, 2019).
≈ marks a conversion by molar mass, not a printed value. Calls of active or inactive are those of the source. The calls are words filed in the database; no cut-off is given here.

Legend:
[1] = test system: Ca9-22; assay: Cytotoxicity against human Ca9-22 cells after 72 hrs by MTT assay; type: functional, cell-based; conditions: Ca9-22, 72 h
[2] = test system: PC-9; assay: Cytotoxicity against human PC9 cells assessed as reduction in cell survival at 0.1 to 10 uM after 18 hrs by MTT assay; type: functional, cell-based
Method in brief: (§1)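 Seeded at 2,500 cells/well in medium with 10% serum. After adhesion, exposed to 0.1, 1 and 10 μM in medium with 5% serum for 18 h. Medium then replaced with fresh medium containing 1.2 mM MTT for 4 h; formazan dissolved in DMSO, absorbance at 540 nm. Results given as % of basal response.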

[3] = test system: SCC-4; assay: Cytotoxicity against human SCC4 cells after 48 hrs by MTT assay; type: functional, cell-based; conditions: SCC-4, 48 h
Method in brief: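 Cells (NCI-H929 in RPMI-1640 GlutaMAX; SCC4 in DMEM GlutaMAX; 10% FBS, 37 °C, 5% CO2) treated with increasing concentrations for 48 h. IC50 is the mean of three independent experiments.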

[4] = test system: B16-F10; assay: Cytotoxicity against mouse B16F10 cells assessed as reduction in cell survival at 0.1 to 10 uM after 18 hrs by MTT assay; type: functional, cell-based; method in brief: as §1
[5] = test system: B16-F1; assay: Cytotoxicity against mouse B16-F1 cells assessed as reduction in cell survival at 0.1 to 10 uM after 18 hrs by MTT assay; type: functional, cell-based; method in brief: as §1
[6] = test system: A2780; assay: Cytotoxicity against human A2780 cells after 48 hrs by MTT assay; type: functional, cell-based; conditions: A2780, 48 h
Method in brief: (§2)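 Cells seeded at 12,000 to 17,000 per well depending on line, incubated overnight, then given serial dilutions of ligand for 48 h. MTT at 2.5 mg/mL added for 4 h at 37 °C, formazan solubilized overnight (10% SDS, 45% dimethylformamide, pH 5.5), absorbance read at 595/690 nm. IC50 from log-dose response curves; mean ± SE of three independent assays.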

[7] = test system: GISTT1; assay: Cytotoxicity against human GISTT1 cells assessed as reduction in cell viability at 1 uM after 48 hrs by alamar blue assay; type: functional, cell-based
Method in brief: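 GIST-T1 seeded at 4000 cells/well, exposed to 1 or 10 μM for 48 h; viability read by AlamarBlue.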

[8] = test system: HCC827; assay: Induction of apoptosis in human HCC827 cells assessed as increase in caspase-3 expression at 10 uM after 18 hrs by Western blot analysis; type: functional, cell-based
Method in brief: (§3)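 PC9 and HCC827 maintained in DMEM with 10% FBS, then exposed to 10 μM compound for 18 h in 5% serum. Caspase 3 activation and cell cycle proteins examined by western blot.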

[9] = test system: PC-9; assay: Induction of apoptosis in human PC9 cells assessed as increase in caspase-3 expression at 10 uM after 18 hrs by Western blot analysis; type: functional, cell-based; method in brief: as §3
[10] = test system: NB-4; assay: Cell cycle arrest in human NB4 cells assessed as accumulation of cells at G1 phase after 24 hrs by propidium iodide staining-based flow cytometric analysis; type: functional
Method in brief: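 NB4 cultured at 37 °C, 5% CO2 in RPMI-1640 with 10% heat-inactivated FBS. Treated at 50 and 100 nM, 1 and 10 μM for 24 h. Cells fixed/permeabilized in 70% ethanol overnight at 4 °C, then given RNase and 20 μg/ml PI for 30 min. Doublets excluded, 20,000 events per sample; cell-cycle phase distribution analysed.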

[11] = test system: NIH3T3; assay: Cytotoxicity against mouse NIH/3T3 cells after 48 hrs by MTT assay; type: cell-based; conditions: NIH3T3, 48 h; method in brief: as §2
[12] = Chemical stability of compound in pH 7.4 aqueous solution assessed as compound remaining after 24 hrs by HPLC analysis; type: physicochemical; conditions: read-out: Stability
[13] = test system: HCC827; assay: Induction of apoptosis in human HCC827 cells assessed as reduction in cyclin D1 expression at 10 uM after 18 hrs by Western blot analysis; type: functional, cell-based; method in brief: as §3
[14] = test system: Ca9-22; assay: Induction of apoptosis in human Ca9-22 cells at 500 nM after 48 hrs by Annexin V/propidium iodide staining-based flow cytometric analysis relative to control; type: functional, cell-based
Method in brief: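 Seeding density: NCI-H929 and Ca9.22 at 30×10^4 cells/mL, SCC4 at 15×10^4 cells/mL. Cells exposed 48 h to compound (500 nM; 50 μM in SCC4 for one compound) or vehicle (1% EtOH v/v). Annexin V/PI staining, flow cytometry, 10,000 cells gated on vehicle-treated cells. Three independent experiments, mean ± S.E.M, T-test.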

[15] = test system: A549; assay: Cytotoxicity against human A549 cells assessed as reduction in cell survival at 0.1 to 10 uM after 18 hrs by MTT assay; type: functional, cell-based; method in brief: as §1
[16] = test system: HCC827; assay: Cytotoxicity against human HCC827 cells assessed as reduction in cell survival at 0.1 to 10 uM after 18 hrs by MTT assay; type: functional, cell-based; method in brief: as §1
[17] = Chemical stability of compound in pH 3 aqueous solution assessed as compound remaining after 24 hrs by HPLC analysis; type: physicochemical; conditions: read-out: Stability
[18] = test system: Ca9-22; assay: Cytotoxicity against human Ca9-22 cells after 48 hrs by MTT assay; type: functional, cell-based; conditions: Ca9-22, 48 h
[19] = test system: HL-60; assay: Cell cycle arrest in human HL60 cells assessed as accumulation of cells at G2/M phase at 10 uM after 24 hrs by propidium iodide staining-based flow cytometric analysis; type: functional
Method in brief: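 HL-60 exposed to 10 μM for 24 h, vehicle 0.1% DMSO. Cells plated at 2×10^5 cells/mL, stained in PBS with 0.1% sodium citrate, 0.1% NP40 and propidium iodide for 30 min at room temperature in the dark. DNA content by flow cytometry; G2/M fraction reported.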

[20] = test system: HCC827; assay: Induction of apoptosis in human HCC827 cells assessed as increase in p21 expression at 10 uM after 18 hrs by Western blot analysis; type: functional, cell-based; method in brief: as §3
[21] = test system: HL-60; assay: Induction of autophagy in human HL60 cells assessed as […] in LC3B-2 levels at 10 uM after 16 hrs in presence of lysosomal inhibitor chloroquine by immunoblot analysis; type: functional, cell-based
Method in brief: (§4)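 HL-60 in serum-supplemented RPMI 1640, or starved in Earle's Balanced Salts for 15 min beforehand, then treated with 10 μM compound with or without 40 μM chloroquine for 1 h 45 min or 16 h. LC3B-II measured by immunoblot, densitometry normalized to actin, three independent experiments, Student's T-test.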

[22] = test system: HL-60; assay: Induction of autophagy in serum starved human HL60 cells assessed as increase in LC3B-2 levels at 10 uM after 105 mins in presence of lysosomal inhibitor chloroquine by immunoblot analysis; type: functional, cell-based; method in brief: as §4
[23] = Apparent solubility of compound in sodium phosphate buffer at 15 uM after 20 mins; type: physicochemical
[24] = test system: HL-60; assay: Induction of autophagy in serum starved human HL60 cells assessed as increase in LC3B-2 levels at 10 uM after 105 mins by immunoblot analysis; type: functional, cell-based; method in brief: as §4
[25] = Solubility of compound in pH 7.4 aqueous solution after 12 hrs by HPLC analysis; type: physicochemical
Method in brief: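 Water solubility at pH 7.4 measured by HPLC analysis.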

[26] = test system: NIH3T3; assay: Cytotoxicity against mouse NIH/3T3 cells harboring MDR G185 after 48 hrs by MTT assay; type: functional, cell-based; conditions: NIH3T3, 48 h; method in brief: as §2
[27] = Ratio of IC50 for human A2780AD cells to IC50 for human A2780 cells; type: functional
Method in brief: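 Relative resistance: IC50 in the P-gp overexpressing resistant line divided by IC50 in the parental line. Both IC50s came from the 48 h MTT assay (serial dilutions, absorbance at 595/690 nm, log-dose response curves, three independent assays).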

For `CC(=O)OC1=C(c2cccc3ncccc23)Oc2cc3ccccc3cc2-n2cccc21`, the IC50 [1] was 4.5 µM, the Activity [2] was “Active” and the IC50 [3] was 0.222 µM. For the same compound, the Activity [4] was “Active”, the Activity [5] was “Active” and the IC50 [6] was 0.08 µM. The Activity [7] was “Active”, the Activity [8] was “Active” and the Activity [9] was “Active”. For the same compound, the Activity [10] was “Dose-dependent effect”, the IC50 [11] was 0.042 µM and the remaining at 24 h [12] was 95.6%. For the same compound, the Activity [13] was “Active”, the Activity [14] was “inactive” and the Activity [15] was “Active”. For the same compound, the Activity [16] was “Active”, the remaining at 24 h [17] was 65% and the IC50 [18] was 13.4 µM. The Activity [19] was “Active”, the Activity [20] was “Active” and the Activity [21] was “Active”. For the same compound, the Activity [22] was “Active”, the solubility at 20 min, 15 µM [23] was 0.17 µM (≈ 0.0711 µg/mL) and the Activity [24] was “Active”. For the same compound, the solubility at 12 h [25] was 458 µM (≈ 192 µg/mL), the IC50 [26] was 0.084 µM and the “Ratio IC50” value [27] was 1.15.
